High-throughput results (PubChem BioAssay)
Compounds with a hit are over-represented: about 2.9% of the library has one in this group of screens.
DENV2 CPE rescue – inhibitors of DENV2 cytopathic effect; actives 1.7% (n = 350,000); AID 651640; DENV2-infected cells, cytopathic effect rescue, plate reader; CPE inhibition, % at 9.99 µM; in the data active means CPE inhibition above about 20%, passing the limit was not always enough; inconclusive means no clear call, values can overlap the other calls; tested in BHK-21 cells;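 further: 0% = median of neutral control wells and 100% = median of positive control wells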
E-sel inducer – induces E-selectin expression in human endothelial cells; HUVEC E-selectin immunofluorescence imaging; normalized: neutral wells 0, TNF-alpha wells 100; activation, % at 7.58 µM; actives 0.37% (n = 260,000); AID 686992;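 active means mean E-selectin-positive cell signal at least 10% of the positive control, reached in at least 60% of replicates, without over 20% cell loss; inconclusive means no rule given, readout overlaps actives, possibly toxicity-flagged; inactive means the rest, including those meeting only one limit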
Target sequence (P16581 whole entry, looked up): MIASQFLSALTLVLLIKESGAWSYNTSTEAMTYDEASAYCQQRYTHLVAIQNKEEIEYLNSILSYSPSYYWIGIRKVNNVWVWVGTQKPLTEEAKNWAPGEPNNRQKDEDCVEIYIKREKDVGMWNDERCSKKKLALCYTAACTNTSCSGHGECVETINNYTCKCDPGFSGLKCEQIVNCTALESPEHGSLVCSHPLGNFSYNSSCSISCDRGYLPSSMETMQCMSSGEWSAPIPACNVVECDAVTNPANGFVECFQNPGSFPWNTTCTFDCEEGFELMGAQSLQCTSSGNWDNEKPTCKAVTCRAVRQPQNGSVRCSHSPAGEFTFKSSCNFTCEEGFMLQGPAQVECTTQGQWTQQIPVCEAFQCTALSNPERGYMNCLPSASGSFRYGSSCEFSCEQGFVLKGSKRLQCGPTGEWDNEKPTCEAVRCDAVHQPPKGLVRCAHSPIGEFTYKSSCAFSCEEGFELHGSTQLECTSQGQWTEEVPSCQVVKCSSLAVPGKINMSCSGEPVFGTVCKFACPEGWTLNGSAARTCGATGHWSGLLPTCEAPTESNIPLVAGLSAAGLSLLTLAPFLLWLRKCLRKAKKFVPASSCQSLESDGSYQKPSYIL
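System: HUVEC, human umbilical vein endothelial cells; quantity: 3,000 cells/well; buffer or medium: EGM-2 medium, gelatin-coated wells; dosing: single-point compound dose; detection: immunofluorescence imaging; evaluation: % PE-positive cells; benchmarks: TNF-alpha, DMSO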
SIRT5 inh – blocks human SIRT5 desuccinylation of peptide; Q9NXA8; Purified SirT5, succinyl-peptide AMC, trypsin-coupled fluorescence; inhibition, % at 15 µM; actives 1.1% (n = 330,000); AID 652115; in the data active means inhibition above about 15%; inconclusive means no clear call, values can overlap the other calls
* = called active by the depositor.

`Cc1cc2cc(CNC(=O)Nc3cccc(Cl)c3)ccc2n1C` gave DENV2 CPE rescue 3 and E-sel inducer 33*.
`Cc1cc(C)c([C@@H]2C[C@H]3CN(C4CCCC4)C(=O)[C@]34CCCN24)c(-n2cccn2)c1` gave DENV2 CPE rescue 1, E-sel inducer 3 and SIRT5 inh -5.
`CC(C)(C)c1ccc(OC(=O)c2ccc3snnc3c2)cc1` gave E-sel inducer 1.
`COCC(=O)N(C[C@H]1[C@H](c2ccccc2)[C@H](CO)N1C(=O)NC(C)C)C(C)C` gave DENV2 CPE rescue -7, E-sel inducer 0 and SIRT5 inh 0.
Screening COc1ccc(N2C(=O)N3[C@H](c4cccc(C)c4)[C@@H]4C(=O)N(Cc5ccccc5)C(=O)[C@@H]4[C@]3(Cc3ccccc3)C2=O)cc1 returned DENV2 CPE rescue 82*, E-sel inducer 0 and SIRT5 inh 0.
`CCCC#Cc1cnc2c(c1)C(=O)N([C@@H](C)CO)C[C@H](C)[C@H](CN(C)Cc1ccc(C(=O)O)cc1)O2` gave DENV2 CPE rescue 9, E-sel inducer 0 and SIRT5 inh -1.
Screening Cc1onc(-c2c(Cl)cccc2Cl)c1C(=O)N1C(C)CCCC1C (stereo not drawn) returned DENV2 CPE rescue -6, E-sel inducer 0 and SIRT5 inh 2.
Screening Cc1ccccc1NS(=O)(=O)c1nnc(NC(=O)c2ccccc2C)s1 returned DENV2 CPE rescue 2, E-sel inducer 0 and SIRT5 inh 7.
O=C(Nc1ccc(-c2ccccc2)cc1)[C@H]1[C@H](CO)[C@H]2Cn3c(cccc3=O)[C@H]2N1CC1CCCC1 was read as DENV2 CPE rescue 9, E-sel inducer -1 and SIRT5 inh 6.
For O=C(Nc1ccc(F)cc1)C1CCCN(S(=O)(=O)c2ccc3[nH]c(=O)ccc3c2)C1 (stereo not drawn) the results were DENV2 CPE rescue 115*.
`COc1ccc(CN(C(=O)Cn2nnc(-c3ccc(C)o3)n2)C(C(=O)NCC2CCCO2)c2ccco2)cc1` (stereo not drawn) gave DENV2 CPE rescue 4, E-sel inducer 0 and SIRT5 inh 112*.
For CCCCc1c(O)nc2ccccn2c1=O the results were DENV2 CPE rescue -6, E-sel inducer 0 and SIRT5 inh 0.
Screening CCOc1ccc(NCc2cccn2-c2nnc(N3CCC(C(=O)NCCCN4CCCCC4C)CC3)s2)cc1 (stereo not drawn) returned DENV2 CPE rescue 0 and SIRT5 inh 1.
Screening O=C1Nc2ccc(Br)cc2/C1=N\N=C\C1=C(N2CCOCC2)C(=C/c2ccccc2)/CC1 returned DENV2 CPE rescue -3, E-sel inducer 0 and SIRT5 inh -7.
Screening CC(=O)c1ccc(OCC(=O)OC(C)C(=O)NC2CCCCC2C)cc1 (stereo not drawn) returned DENV2 CPE rescue -3, E-sel inducer 0 and SIRT5 inh 0.
Screening C[C@@H]1CN([C@H](C)CO)C(=O)c2cc(NS(=O)(=O)c3ccc(Cl)cc3)ccc2O[C@@H](C)CCCCO[C@@H]1CN(C)Cc1ccc(C(F)(F)F)cc1 returned DENV2 CPE rescue -2, E-sel inducer 0 and SIRT5 inh 17*.
O=C(C1Cc2ccccc2CN1S(=O)(=O)c1ccc(F)cc1)N1CCOCC1 (stereo not drawn) was read as DENV2 CPE rescue 5 and SIRT5 inh 25*.
O=C(c1ccccc1)N1CC2(C1)[C@H](c1ccccc1)[C@@H](CO)N2C(=O)CC1CC1 was read as DENV2 CPE rescue 26*, E-sel inducer 0 and SIRT5 inh -2.
For CN1c2ccc(-c3cccc(F)c3)cc2[C@H]2[C@H](CCN2C(=O)C2CCOCC2)[C@H]1CO the results were DENV2 CPE rescue -14, E-sel inducer 0 and SIRT5 inh -13.
For C[C@@H]1CN([C@H](C)CO)C(=O)c2cc(C3=CCCC3)cnc2O[C@@H]1CN(C)C(=O)CN(C)C the results were DENV2 CPE rescue -2, E-sel inducer 1 and SIRT5 inh 1.
COc1ccc(NC(=O)c2cc(C3CCCCN3C(=O)c3ccc(Cl)cc3)on2)c(C)c1 (stereo not drawn) was read as DENV2 CPE rescue -15, E-sel inducer -1 and SIRT5 inh 0.
Screening C[C@@H]1CCCCO[C@H](CN(C)Cc2ccc(C(F)(F)F)cc2)[C@@H](C)CN([C@@H](C)CO)C(=O)c2cc(NC(=O)c3ccccc3)ccc2O1 returned DENV2 CPE rescue 9, E-sel inducer 0 and SIRT5 inh -1.
CCNC(=O)C[C@@H]1CC[C@@H](NC(=O)C2CCC2)[C@@H](CO)O1 was read as DENV2 CPE rescue 5, E-sel inducer 0 and SIRT5 inh 0.
For CCOC(=O)C1=CCN(S(=O)(=O)c2ccc(C)cc2)C1c1ccc(C)cc1 (stereo not drawn) the results were DENV2 CPE rescue -17, E-sel inducer 0 and SIRT5 inh -4.
For CC(C)(C)c1ccc(OCCC(=O)OCC(=O)NCc2ccccc2)cc1 the results were DENV2 CPE rescue 9, E-sel inducer 0 and SIRT5 inh -3.
`C[C@@H]1CN([C@@H](C)CO)C(=O)Cc2cc(NC(=O)Cn3cnnn3)ccc2O[C@@H]1CN(C)C(=O)Nc1ccc(F)cc1` gave E-sel inducer -3.
Screening O=C(CSc1nc2ccccc2[nH]1)c1ccccc1F returned DENV2 CPE rescue 1, E-sel inducer 0 and SIRT5 inh 1.
`Cn1nc(C(=O)OCC(=O)c2ccc(Cl)cc2)c2ccccc2c1=O` gave DENV2 CPE rescue -9, E-sel inducer 0 and SIRT5 inh -4.
For CCOc1ccc(NC(=S)N/N=C(\C)Cc2ccc(OC)cc2)cc1 the results were DENV2 CPE rescue 0, E-sel inducer 0 and SIRT5 inh 3.
For O=C(CC1CC1)N[C@@H]1C[C@@H]2O[C@@H](CO)CC[C@@H]2O[C@@H]1CCc1ccc(C#Cc2ccccc2)cc1 the results were DENV2 CPE rescue 4 and SIRT5 inh -2.
Screening CO[C@H]1CN(C)C(=O)c2ccc(NS(=O)(=O)c3ccc(-c4ccccc4)cc3)cc2OC[C@@H](C)NC[C@@H]1C returned DENV2 CPE rescue 29*, E-sel inducer 0 and SIRT5 inh 0.
For CC(=O)N1CC2(C1)[C@@H](c1ccc(-c3ccc(C#N)cc3)cc1)[C@@H](CO)N2CCC(F)(F)F the results were DENV2 CPE rescue -11 and E-sel inducer 0.
For N#C[C@@H]1[C@@H](c2ccc(-c3cncnc3)cc2)[C@H](CO)N1C(=O)C1CCCC1 the results were DENV2 CPE rescue 23*, E-sel inducer 4 and SIRT5 inh 0.
`COCC(=O)N1CC(=O)N2[C@H](CO)[C@H](c3ccc(C#Cc4cccc(OC)c4)cc3)[C@H]2C1` gave DENV2 CPE rescue 2, E-sel inducer 2 and SIRT5 inh -3.
`COc1cccc(-n2c(SCC(=O)OC(C)C)nnc2-c2cccnc2)c1` gave DENV2 CPE rescue 12 and SIRT5 inh 0.
